# PP1 inh – counter-screen for PP5 inhibitors: inhibitors of human PP1-alpha; P62136; actives 0.9% (n = 320,000); inhibition, % at 6.7 µM; purified PP1alpha, OMFP fluorescence;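 active = inhibition above the mean inhibition of all tested compounds plus 3 SD, computed separately for each screening campaign, cut at about 15% in these data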
# T cruzi repl – T. cruzi replication inhibition; inhibition, % (test concentration not listed); T. cruzi beta-gal in NIH3T3, luminescence, 90 h; actives 1.4% (n = 300,000);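 active = mean inhibition across valid replicates above about 55%, limit read from the data; inconclusive = mean below that limit but half or more replicates reach it; inactive = mean below it, under half of replicates reach it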;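 also: signal also drops with host cell toxicity which is not excluded here; 0% = plate median of DMSO wells and 100% = zero luminescence signal; higher percent means less beta-gal luminescence so fewer parasites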
#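 Incubation – ≥90 h infection period, 3 h prior cell attachment · System – NIH/3T3 fibroblasts plus reporter T. cruzi · Doses – compound pinned at 50 nL/well, DMSO · Read-out basis – percent inhibition of parasite-derived β-gal signal · Signal – luminescent β-galactosidase signal after 60 min lysis · Also added – 5000 T. cruzi trypomastigotes/well · Medium – Low-serum DMEM with 2% FBS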
# p-CIP stab down – lowers stability of the mouse p/CIP coactivator protein | Q05BA5 | actives 0.01% (n = 290,000) | decrease of EGFP signal, % at 10 µM | F442A p/CIP-EGFP cells, EGFP fluorescence, 16 h;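 active = EGFP signal decrease of at least 30% at 10 µM or well 3 SD below plate mean, unless failing retest; inactive = the rest, including hits failing retest or dose response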
# UBC13 inh – inhibitors of human UBC13 polyubiquitin chain formation | P61088 | TR-FRET | actives 0.47% (n = 330,000) | inhibition, % at 20 µM; in the data active = inhibition above about 45%, passing the limit was not always enough; inconclusive = no clear call, values can overlap the other calls
# AI-2 QS modul – modulates the Vibrio harveyi AI-2 quorum sensing system; Vibrio harveyi JMH597 AI-2 luminescence/OD600 ratio, 9 h; hits give low values; strain lacks LuxN and CqsS sensors; 0 = neutral-control median; activity change, % at 7.5 µM; actives 0.4% (n = 300,000); in the data active = activity change below about -75%, passing the limit was not always enough; inconclusive = no clear call, values can overlap the other calls;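 also: luminescence divided by OD600 gain over 9 h not by final OD600 alone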
# * hit, by the source's call; ? = inconclusive; . = no result shown. This is a sample that favours compounds with a hit; in the whole collection about 2.8% have one here.
SMILES,PP1 inh,T cruzi repl,p-CIP stab down,UBC13 inh,AI-2 QS modul
COC(=O)NC(=S)Nc1ccc(Oc2ccc(Cl)cc2Cl)c(Cl)c1,3,62*,-8,6,17
CC1CCc2nc(NC(=O)c3ccc(S(=O)(=O)N4CCCc5ccccc54)cc3)sc2C1 (stereo unspecified),-4,61*,-11,-11,15
COc1ccc(OC(=O)c2cccc(S(=O)(=O)N3CC(C)OC(C)C3)c2)cc1 (stereo unspecified),-1,.,.,-2,.
Cc1ccc([N+](=O)[O-])cc1NC(=O)C(C)Sc1nnc(C)n1CC1CCCO1 (stereo unspecified),1,-3,-8,6,.
CC(=O)C1=C(c2ccccc2)NC(=S)NC1c1cc(Cl)c(OC(C)C)c(Cl)c1 (stereo unspecified),9,61*,-3,-17,21
O=C(Nc1ccccc1)Nc1nnc(-c2ccccc2)o1,-2,-18,-1,-9,-2
CN(C)c1ccc(-c2noc(C3CCN(S(=O)(=O)c4cccc(Cl)c4)CC3)n2)cc1,0,.,-22,28,20
CCN(CC)c1ccc(/C=C(/C#N)c2nc3ccc(C)cc3[nH]2)c(OC(C)C)c1,1,84*,-765,-32,5
O=C(c1ccc([N+](=O)[O-])o1)N1CCN(c2nc3c(Cl)cccc3s2)CC1,-3,59*,.,-3,-1
O=C(CCCn1cnc([N+](=O)[O-])n1)Nc1cccc(O)c1,-1,12,3,-6,29
CCN(CC)c1ccc(C2C(C(C)=O)C(=O)CC(C)(O)C2C(C)=O)cc1 (stereo unspecified),-3,8,.,-2,3
Cc1ccc(N(C(=O)c2snc(C(N)=O)c2N)C(CC(C)C)C(=O)NC2CCCC2)cc1 (stereo unspecified),1,19,-10,31,-23
CCOC(=O)c1nc(-c2ccccc2)sc1C(C)=O,-3,0,-21,-12,-3
CCOc1ccccc1/C=N\Nc1cnn(Cc2ccccc2)c(=O)c1Cl,16*,56*,-9,-8,36
CC(C)C[C@@H](C(=O)NC1CC1)N1C(=O)N2CCc3c([nH]c4ccccc34)[C@@]2(C)C1=O,-5,-6,0,4,13
CC(=O)Nc1ccc2nc(NC(=O)c3ccc([N+](=O)[O-])s3)sc2c1,-4,56*,-5,-43,24
CN(C)C(CNC(=O)c1cnc(Cl)c(Cl)c1)c1ccccc1 (stereo unspecified),-1,-12,-12,-6,21
CCCCCNc1nc(-c2ccccc2)nc(-n2ccnc2)n1,-4,62*,4,-5,-1
CCCNC(=O)OCc1cccnc1Sc1ccc(C)cc1,0,6,-6,-8,9
COc1ccc(CNCc2c(C(=O)N(C)C)nc3ccc(Cl)cn23)c(OC)c1,0,7,-8,-4,4
COc1ccc(C)cc1NC(=S)NNC(=O)c1c(Br)cnn1C,-2,-14,-6,4,3
CCc1ccc(NCc2nc(-c3ccccc3)no2)cc1,1,3,-2,-3,-96*
COc1cc(NS(=O)(=O)c2ccc(-c3ccc(=O)[nH]n3)o2)cc(OC)c1OC,-4,-3,-9,-5,34
Cc1cc(NCCN2CCOCC2)c2ccc3ccccc3c2n1,4,65*,10,-5,-3
COc1ccc(S(=O)(=O)Nc2ccc3c(c2)C(=O)N([C@@H](C)CO)C[C@H](C)[C@H](CN(C)CC2CC2)O3)cc1,.,.,.,21,.
SMILES,PP1 inh,T cruzi repl,p-CIP stab down,UBC13 inh,AI-2 QS modul
C=CCC(=O)N1CCCC(CO)(Cc2ccc(F)cc2F)C1 (stereo unspecified),-4,6,-2,-6,21
Cn1c(Cc2nc(-c3cnccn3)no2)nnc1SCC(=O)Nc1ccccc1,0,-3,5,4,20
CCOc1ccc(NC(=O)CN(C)C(=O)c2ccc3[nH]c4c(c3c2)CC(C)CC4)cc1OCC (stereo unspecified),2,17,.,6,34
CC1CCN(S(=O)(=O)c2ccc(NC(=O)CN3CCCC3)cc2)CC1,3,25,-9,7,11
S=C1NC[C@H](c2ccccc2)N1CCCCC1CCCCC1,2,6,-7,8,33
Fc1ccc(Nc2nnc(C(F)(F)F)s2)cc1,0,-5,-9,5,2
Cc1cc(N2C(=O)C(O)=C(C(=O)c3ccco3)C2c2cccc(O)c2)no1 (stereo unspecified),-4,-8,-7,4,30
O=C(CSc1nc(O)cc(=O)[nH]1)N1CCCc2ccccc21,-2,-3,-27,-5,35
c1ccc(CCc2ccncc2)cc1,-4,56*,6,5,8
O=C(CCl)N(Cc1cc(=O)[nH]c2ccccc12)c1ccccc1,1,10,-9,9,5
Cc1cc(C)cc(Oc2ncnc3c2ncn3Cc2c(Cl)cccc2Cl)c1,-8,60*,-8,1,20
O=C(Nc1ccc(S(=O)(=O)Nc2ccccn2)cc1)c1cccc(Br)c1,2,19,-1,3,-81*
CC1(c2cccc(Br)c2)NC(=O)N(CC(=O)Nc2ccc3c(c2)OCO3)C1=O (stereo unspecified),-5,.,.,6,.
CCOC(=O)COc1ccccc1/C=C\[N+](=O)[O-],0,9,-3,.,-90*
OC(c1cccc(Cl)c1)c1nccc2ccccc12 (stereo unspecified),-6,-8,2,-1,-19
Cc1c(Cl)cccc1Nc1nc(NCCO)c2ccccc2n1,5,56*,-14,20,0
CCCCOc1ccc(C(=O)CCN2CCOCC2)cc1,-1,56*,8,8,26
CC(C)(C)C1=CC(=O)C(=O)C(C(C)(C)C)=C1,4,74*,6,0,-1
CC(/C=N/Nc1nnc2c(n1)[nH]c1ccccc12)=C\c1ccco1,16*,-20,-1,-18,28
CCCCCCCNC(=O)c1cc(-c2ccncc2)nc2ccccc12,8,57*,2,-4,2
Cc1cc(N/N=C/c2ccc(O)cc2)c2cccc(C)c2n1,4,47,-3,2,1
CC(CNC(=O)CCc1nnc2ccc(N3CCC4(CC3)OCCO4)nn12)c1ccccc1 (stereo unspecified),-1,-6,-5,-10,8
O=C(O)c1cn(Cc2ccccc2)c2ccc(Cl)cc2c1=O,17*,19,.,2,20
COc1ccccc1-c1sc2cc3c(cc2c1C#CCO)OCO3,1,.,.,-18,.
Cc1ccccc1-c1cc2nc(-c3ccc([N+](=O)[O-])cc3)cc(=O)n2[nH]1,16*,-12,-18,-6,5
O=C1CC(NS(=O)(=O)c2ccc([N+](=O)[O-])cc2)CN1c1ccc(Cl)cc1 (stereo unspecified),0,62*,.,-13,35
